Compound activity: PubChem, several laboratories
RAM network inh – inhibitors of the yeast RAM network, primary screen, dse1pr::URA3 reporter, 5-FOA selection. inhibition, % at 50 µM. 190,000 tested, 1.8% active. S. cerevisiae dse1pr::URA3 reporter, 5-FOA growth OD615, 2 d; analog-sensitive cbk1-as2 kinase mutant strain;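 active means inhibition above a set limit, 3 SD over mean compound inhibition, cut at about 8.4% in these data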;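 further: 0% = DMSO-only wells with no growth and 100% = 10 µM 1-NA-PP1 full growth; inhibition rescues growth on 5-FOA so higher OD means more RAM inhibition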
INS promoter inh – inhibitors of insulin promoter-driven GFP, primary screen, imaging, TRM-6 cells, eGFP reporter, cell count | reporter expression induced with tamoxifen | inhibition, % at 2 µM | 130,000 tested, 0.9% active;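 active means inhibition above the mean plus 3 SD, with well images judged a real hit on visual review, cut at about 60% in these data, passing the limit was not always enough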
Yeast growth inh – growth inhibitors of yeast BB579 in restrictive medium, primary screen, yeast lifespan-shortening project, S. cerevisiae; 140,000 tested, 0.51% active; AID 804, 2007; inhibition, % at 10 µM; OD615, 48 h;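 active means inhibition above a set limit, 3 SD over the mean compound inhibition, cut at about 44% in these data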
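Test system: Saccharomyces cerevisiae DeaD strain BB579, replicative lifespan model yeast | Buffer or medium: Restrictive CSMM-D medium | Doses: One dose, 10 µM compound with 0.25% DMSO | Incubation: 48 h exposure, 30 °C | Detection: Culture absorbance at 615 nm | Control set: Amphotericin B at 10 µg/mL as positive control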
HMGR II inh – inhibitors of E. faecalis class II HMGR, primary screen, biochemical, Enterococcus faecalis | HMG-CoA reductase (Enterococcus faecalis, mvaE) | purified E. faecalis HMGR, NADPH absorbance 340 nm kinetic | inhibition, % at 10 µM | 190,000 tested, 0.41% active;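 active means inhibition above a set limit, the median over all tested compounds plus 3 SD, cut at about 9.5% in these data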;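 further: enzyme runs in reverse so mevalonate oxidation gives rising NADPH absorbance; 0% = complete reaction with DMSO and 100% = background rate lacking mevalonate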
Yeast lifespan up – compounds extending yeast replicative lifespan, primary screen, S. cerevisiae, OD615 | AID 775, 2007 | S. cerevisiae growth with nicotinamide; deaD strain in restrictive glucose medium | inhibition of the nicotinamide effect, % at 10 µM | 130,000 tested, 0.68% active;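 active means inhibition above a set limit, placed 3 SD over the median of all compounds, cut at about 26% in these data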;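 further: 0% = nicotinamide-treated wells and 100% = cells grown without nicotinamide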
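System: DeaD-strain S. cerevisiae / Buffer or medium: CSMM-D, restrictive glucose (dextrose) synthetic minimal medium / Probe or stimulus: nicotinamide, 1.5 mM, co-present with compound / Compound: one concentration, 10 µM, DMSO 0.25% / Incubation: 48 h compound exposure at 30 °C, humidified / Technique: optical density (absorbance) at 615 nm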
* hit, by the source's call; i = inactive; · = not tested or not shown. In the library only some 3.7% were active in any assay of this set; here they are far more common.

SMILES | RAM network inh | INS promoter inh | Yeast growth inh | HMGR II inh | Yeast lifespan up
N#Cc1c(-n2cccc2/C=N/O)sc2c1CCCC2 | 1 | 71* | -31 | 3 | -1
COc1cccc(CN(CC2CCCO2)S(=O)(=O)c2ccc(S(=O)(=O)NCC3CCCO3)cc2)c1OC (stereo not given) | 0 | -59 | -51 | -4 | -11
COCCNC(=O)C1(C)C=CC2(CCCCC2)N1C(=O)c1ccccc1 (stereo not given) | 0 | -100 | -53 | 6 | 3
O=C(Nc1ccn(Cc2ccccc2F)n1)c1ccc(COc2ccccc2Cl)cc1 | 0 | 43 | -49 | -2 | -1
CCCCNc1nc2c(S(=O)(=O)c3ccccc3)nnn2c2ccccc12 | 6 | · | · | -1 | ·
Cn1c(NNC(=O)C(c2ccccc2)c2ccccc2)cc(=O)n(C)c1=O | 1 | · | · | 1 | ·
CCN(CC)S(=O)(=O)c1ccc(NC(=O)C2c3ccccc3Oc3ccccc32)cc1 | 8.6* | -50 | -54 | 6 | 3
O=c1c(Cl)c(NCCCO)cnn1-c1nc2ccccc2[nH]1 | 0 | 37 | -28 | 2 | 81*
O=C(NCC1CCCO1)c1ccc(C(=O)NCC2CCCO2)cc1 (stereo not given) | 3 | 16 | -16 | -3 | -14
COC(CNC(=O)c1cc(-c2ccncc2)nc2ccc(S(=O)(=O)N3CCOCC3)cc12)OC | 1 | 0 | · | -7 | ·
Oc1ccc2ccccc2c1C=Nc1ccccc1-c1nc2ccccc2[nH]1 | -1 | 32 | -39 | -3 | 39*
CC(c1ccc(F)cc1)n1cc(C(=O)NCCN(C)C)nn1 (stereo not given) | 0 | · | · | 9 | ·
CCc1ccc2c(c1)CCCN2C(=O)c1ccccc1C(=O)O | 0 | · | -42 | -8 | 34*
Clc1ccc(CNC2CCCC2)c(Cl)c1 | 0 | -20 | -23 | -1 | -14
CN(C)C(CNC(=O)CCOc1ccccc1)c1ccco1 (stereo not given) | 1 | · | · | 21* | ·
Clc1ccc(CSc2ccc(-c3ccccn3)nn2)cc1 | 1 | 0 | · | -1 | ·
O=C1C=CCC(/C=C/c2ccccc2)O1 (stereo not given) | 0 | 24 | -60 | 7 | 41*
CN(C)S(=O)(=O)c1cccc(NC(=S)NC2CCCCC2)c1 | 3 | · | · | -2 | ·
CCCCn1c(CNC(=O)CCC)nc2ccccc21 | 0 | · | 0 | -6 | -1
COc1cc2c(cc1OC)C1(Nc3c-2c(C)nn3-c2ccccc2)C(=O)Nc2ccccc21 (stereo not given) | 9.3* | -17 | -60 | 1 | 2
CCNc1nc(NC(C)C)nc(NC(C)(C)C)n1 | 1 | · | · | 13* | ·
COc1cc(-c2nnc(SCc3c(F)cccc3Cl)o2)cc(OC)c1OC | 11* | 22 | -35 | 5 | -8
O=CN1CCN(C(=O)c2ccc(-c3nc4ccccc4s3)s2)CC1 | 3 | -7 | · | -4 | ·
CC(=NCCc1c(C)[nH]c2ccc(OCc3ccccc3)cc12)C1=C(O)CC(c2ccccc2)CC1=O (stereo not given) | 6 | 0 | · | 13* | ·
COc1ccc(C(=O)C2CCCN(Cc3ccc(C#CCCO)cc3)C2)cc1F (stereo not given) | 1 | 8 | · | 0 | ·
SMILES | RAM network inh | INS promoter inh | Yeast growth inh | HMGR II inh | Yeast lifespan up
COc1ccc(/C=C(\C#N)C(=O)OCC(=O)NC2CC2)cc1 | 2 | · | · | -8 | ·
COc1ccc(OC)c(C(=O)CSc2nnc(-c3ccc(OC)c(OC)c3)o2)c1 | 10* | 29 | -38 | 1 | -2
Cc1c(Cl)c(C(F)(F)F)nn1CC(=O)N1CCSCC1 | 0 | 100* | -11 | -2 | 1
COc1ccc2c(c1)c(=O)c(C(=O)c1ccccc1)cn2Cc1ccc(C)cc1 | -1 | 7 | -26 | 14* | 2
CC1=N/C(=C/c2cccnc2)C(=O)O1 | 0 | · | · | 1 | ·
COc1ccccc1NC(=O)Cn1nnc(-c2ccccc2NS(=O)(=O)c2ccccc2)n1 | 1 | 39 | -27 | -7 | -3
COc1ccc(NC(=O)Cn2nnc(-c3ccccc3NS(=O)(=O)c3ccc(OC)cc3)n2)cc1 | 9.5* | -24 | -57 | -4 | 11
O=[N+]([O-])c1cc(C2Nc3cccc4cccc(c34)N2)ccc1Cl | 11* | · | -35 | -3 | -1
CC(=O)Nc1ccc(S(=O)(=O)NC(CC(=O)NCCCN2CCOCC2)C(C)C)cc1 (stereo not given) | 1 | · | -27 | -1 | -13
Cc1ccccc1-n1c(C)nnc1SCC(=O)N(C)C1CCS(=O)(=O)C1 (stereo not given) | 0 | -36 | · | 1 | ·
Oc1c(Br)cc(Br)cc1C=NCc1ccccc1 | -1 | · | · | -2 | ·
NN1C(=O)NC(c2ccccc2)(c2ccccc2)C1=O | -1 | 45 | · | 2 | ·
Cc1cc(C(=O)COc2ccc(F)cc2Br)c(C)n1C | 3 | · | · | 9.6* | ·
O=S(=O)(c1ccccc1)n1c(C(O)c2ccccn2)cc2ccccc21 (stereo not given) | 1 | -13 | -29 | -1 | 12
Cc1ccccc1C(=O)c1cccn1CC(=O)NC(C)c1ccc2c(c1)OCCO2 (stereo not given) | 3 | · | · | 12* | ·
O=C(NCC1CCCN(C(=O)c2cscn2)C1)c1ccccc1Cl (stereo not given) | 0 | · | · | 10* | ·
CC(C)C(O)(C#CCN1CCCCCC1)c1ccccc1 (stereo not given) | 2 | 21 | · | 4 | ·
CS(=O)(=O)N(CC(=O)Nc1ccccc1Sc1ccccc1)c1cccc(Br)c1 | 11* | -43 | -41 | 0 | 2
O=C(CCCCCN1C(=O)c2ccccc2C1=O)Oc1ccc2c3c(c(=O)oc2c1)CCC3 | 11* | -6 | -50 | -7 | 23
Cc1cccc(Nc2nc(N)nc(CN3CCC(C)CC3)n2)c1C | 0 | 100* | -19 | 2 | ·
CN(C)S(=O)(=O)c1cccc(NC(=O)Cn2cc(C(F)(F)F)cc(Cl)c2=O)c1 | 0 | -7 | · | 16* | ·
O=c1cccc2n1Cc1cc3ccccc3nc1-2 | 1 | 33 | 46* | -1 | -5
COc1ccc(NC(=O)c2ccccc2N(Cc2ccccc2)S(C)(=O)=O)cc1 | 0 | · | · | -5 | ·
c1ccc(Cn2nnc3c(N4CCCC4)ncnc32)cc1 | 0 | -50 | -9 | -3 | -14
CSc1nnc(-c2sccc2-n2cccc2)o1 | 1 | -20 | · | -4 | ·
Cc1cccc(N2CCN(C(=S)c3ccc(-c4ccccc4[N+](=O)[O-])o3)CC2)c1 | 11* | 11 | -65 | -6 | 4
CCOc1ccc(-c2nc(C#N)c(NCc3ccco3)o2)cc1 | 1 | 69 | · | -10 | ·
